Experimental findings from ChEMBL document CHEMBL5653623 (J Pharmacol Exp Ther, 2015) are described below.

The source made the active and inactive calls. No cut-off for these calls is given here.

The test system of data set [1] is Mus musculus. In words: Effect on food intake in MitoPark mouse at 30 mg/kg administered for 15 weeks. It counts as functional, organism-based. The essentials: (§1)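 MitoPark mice, 5 weeks old, were allocated by baseline 60-min LMA to untreated diet or diet targeting 30 mg/kg/day (reformulated every 3 weeks). Wild-type littermates received vehicle diet. Body weight and food intake were recorded weekly. 60-min LMA (distance, rearing) was run at 8, 11, 14 and 17 weeks of age.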

Data set [2] deals with Leucine-rich repeat serine/threonine-protein kinase 2 (Mus musculus) (UniProt Q5S006). In words: In vivo inhibition of LRRK2 in MitoPark mouse brain assessed as total LRRK2 protein level in presence of MJFF-2 antibody by Western blotting analysis. In kind it is functional, organism-based. The method in brief: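 MitoPark mice fed diet targeted to 30 mg/kg/day, or untreated diet, from 5 weeks of age. Cortex collected after 3, 9 or 15 weeks of treatment, n = 10 per group. Blots probed for pSer935 LRRK2, total LRRK2 (MJFF-2 antibody) and GAPDH. pSer935 reported relative to vehicle-diet MitoPark mice.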
Sequence of Leucine-rich repeat serine/threonine-protein kinase 2 (Mus musculus) (Q5S006 whole entry): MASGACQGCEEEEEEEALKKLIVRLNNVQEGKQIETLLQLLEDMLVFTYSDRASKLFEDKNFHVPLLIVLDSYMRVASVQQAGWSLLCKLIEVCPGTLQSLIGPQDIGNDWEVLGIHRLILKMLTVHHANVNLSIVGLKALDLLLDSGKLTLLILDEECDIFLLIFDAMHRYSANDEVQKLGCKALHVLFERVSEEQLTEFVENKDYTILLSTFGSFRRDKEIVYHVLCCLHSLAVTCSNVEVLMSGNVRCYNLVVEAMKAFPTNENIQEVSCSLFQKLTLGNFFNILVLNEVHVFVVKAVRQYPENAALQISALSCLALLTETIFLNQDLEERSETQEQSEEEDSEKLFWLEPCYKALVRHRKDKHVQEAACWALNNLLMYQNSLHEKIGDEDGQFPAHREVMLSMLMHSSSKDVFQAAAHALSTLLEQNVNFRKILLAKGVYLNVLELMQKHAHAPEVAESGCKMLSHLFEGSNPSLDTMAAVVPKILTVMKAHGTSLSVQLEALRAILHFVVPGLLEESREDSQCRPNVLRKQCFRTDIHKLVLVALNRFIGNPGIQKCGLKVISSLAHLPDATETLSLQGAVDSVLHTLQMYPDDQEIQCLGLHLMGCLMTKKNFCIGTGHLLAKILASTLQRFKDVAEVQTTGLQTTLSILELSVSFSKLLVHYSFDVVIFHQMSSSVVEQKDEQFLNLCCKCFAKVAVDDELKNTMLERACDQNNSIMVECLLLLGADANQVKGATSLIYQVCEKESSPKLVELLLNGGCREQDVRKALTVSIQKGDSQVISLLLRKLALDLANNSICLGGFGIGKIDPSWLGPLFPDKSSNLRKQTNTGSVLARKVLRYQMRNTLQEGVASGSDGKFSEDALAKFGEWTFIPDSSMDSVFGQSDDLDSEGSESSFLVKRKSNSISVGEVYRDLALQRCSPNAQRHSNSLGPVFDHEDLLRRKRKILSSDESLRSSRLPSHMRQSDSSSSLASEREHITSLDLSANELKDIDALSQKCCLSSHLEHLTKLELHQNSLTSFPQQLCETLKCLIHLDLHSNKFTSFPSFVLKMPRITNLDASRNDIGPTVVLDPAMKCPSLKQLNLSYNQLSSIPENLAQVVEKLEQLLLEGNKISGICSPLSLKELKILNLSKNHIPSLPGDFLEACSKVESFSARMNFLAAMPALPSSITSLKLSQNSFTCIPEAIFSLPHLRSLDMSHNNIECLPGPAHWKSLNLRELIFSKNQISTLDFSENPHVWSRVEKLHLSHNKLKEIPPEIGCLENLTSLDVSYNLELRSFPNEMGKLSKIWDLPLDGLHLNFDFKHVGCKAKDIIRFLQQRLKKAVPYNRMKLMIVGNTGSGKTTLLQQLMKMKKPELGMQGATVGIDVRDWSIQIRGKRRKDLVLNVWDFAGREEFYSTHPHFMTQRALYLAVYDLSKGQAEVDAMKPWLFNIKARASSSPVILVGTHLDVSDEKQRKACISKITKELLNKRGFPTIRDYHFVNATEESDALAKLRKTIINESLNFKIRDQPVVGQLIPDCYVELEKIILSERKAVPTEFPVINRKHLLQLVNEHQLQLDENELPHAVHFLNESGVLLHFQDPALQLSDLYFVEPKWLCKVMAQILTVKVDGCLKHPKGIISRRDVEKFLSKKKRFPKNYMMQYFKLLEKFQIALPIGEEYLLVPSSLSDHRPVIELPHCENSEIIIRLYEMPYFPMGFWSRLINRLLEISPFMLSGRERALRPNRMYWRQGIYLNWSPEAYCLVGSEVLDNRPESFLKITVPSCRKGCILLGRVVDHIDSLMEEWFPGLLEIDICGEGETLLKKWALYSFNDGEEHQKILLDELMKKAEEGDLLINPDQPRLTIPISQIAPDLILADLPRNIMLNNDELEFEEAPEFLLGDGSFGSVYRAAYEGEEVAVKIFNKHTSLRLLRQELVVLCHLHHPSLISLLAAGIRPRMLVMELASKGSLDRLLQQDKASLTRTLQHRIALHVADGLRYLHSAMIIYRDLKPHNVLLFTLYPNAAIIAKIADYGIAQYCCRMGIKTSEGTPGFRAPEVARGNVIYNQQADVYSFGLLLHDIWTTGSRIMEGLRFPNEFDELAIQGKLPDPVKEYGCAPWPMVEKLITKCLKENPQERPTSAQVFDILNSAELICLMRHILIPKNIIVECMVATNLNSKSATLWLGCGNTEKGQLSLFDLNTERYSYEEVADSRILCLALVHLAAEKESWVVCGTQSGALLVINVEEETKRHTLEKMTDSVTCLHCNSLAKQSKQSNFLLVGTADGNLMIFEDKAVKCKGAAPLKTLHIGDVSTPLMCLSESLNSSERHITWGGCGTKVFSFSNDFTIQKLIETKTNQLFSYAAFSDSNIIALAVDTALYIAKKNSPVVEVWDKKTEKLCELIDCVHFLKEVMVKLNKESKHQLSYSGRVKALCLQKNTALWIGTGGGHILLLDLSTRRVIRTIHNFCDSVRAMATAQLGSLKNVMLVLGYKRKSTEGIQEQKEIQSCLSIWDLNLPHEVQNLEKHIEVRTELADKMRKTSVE
For orientation: A western blot detects proteins with antibodies after separation by electrophoresis.

The nature of data set [3]: MRT in C57Bl/6 mouse at 2 mg/kg, iv measured after 480 mins by LC-MS/MS analysis. It counts as ADME, organism-based. As to conditions: in vivo. The essentials:
(§2)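 Male C57Bl/6 mice (20-25 g) given a single IV dose (2 mg/kg) or oral dose (10 mg/kg). Blood was sampled at 5, 15, 30, 60, 120, 240, 360 and 480 min and plasma prepared by centrifugation. Plasma drug levels were measured by LC/MS/MS. Values are mean (CV%), N=3.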

Data set [4] has as its target Leucine-rich repeat serine/threonine-protein kinase 2 (Mus musculus) (UniProt Q5S006). In words: In vivo inhibition of LRRK2 in C57Bl/6 mouse brain assessed as total LRRK2 protein level at 3 to 120 mg/kg administered for 11 days and measured for 4 to 24 hrs by Western blotting analysis. It counts as functional, organism-based. As to conditions: dose 3-120 mg/kg, time 11.0 day. The essentials: (§3)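 Male C57Bl/6 mice, singly housed on a reversed light cycle. Fed drug diet targeted to 3, 10, 30, 60 or 120 mg/kg/day (assuming 3 g/day intake), or untreated diet, for 11 days. Killed 4, 8 or 24 h after dark-cycle onset, n = 5 per group. Cortex immunoblotted for pSer935/total LRRK2 and total LRRK2/GAPDH. Total LRRK2 detected with MJFF2 antibody.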

The nature of data set [5]: AUC in C57Bl/6 mouse at 10 mg/kg, po measured after 480 mins by LC-MS/MS analysis. In kind it is ADME, organism-based. As to conditions: in vivo. The essentials: as §2
A short description of data set [6]: MRT in C57Bl/6 mouse at 10 mg/kg, po measured after 480 mins by LC-MS/MS analysis. It counts as ADME, organism-based. Particulars: in vivo. The essentials:
as §2

A short description of data set [7]: AUC in C57Bl/6 mouse at 2 mg/kg, iv measured after 480 mins by LC-MS/MS analysis. It counts as ADME, organism-based. As to conditions: in vivo. The essentials: as §2
The nature of data set [8]: Unbound brain concentration in C57Bl/6 mouse at 100 mg/kg, po administered for 1 hr. As to conditions: in vivo. It counts as ADME, organism-based.
The nature of data set [9]: Unbound plasma concentration in C57Bl/6 mouse administered for 11 days and measured after 24 hrs. As to conditions: 264 h, time 11 day. It counts as ADME, cell-free. The method in brief:
(§4)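 Male C57Bl/6 mice, singly housed on a reversed 12 h light cycle, were fed diet formulated to give 3, 10, 30, 60 or 120 mg/kg/day (assumes 3 g/day intake) or untreated diet for 11 days. Body weight and food intake were monitored. Spontaneous locomotion and rearing were recorded over 60 min. On day 11, mice were euthanized 4, 8 or 24 h after dark onset and plasma and brain drug levels measured; n = 5 per group.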

Data set [10] can be described thus: Unbound brain concentration in C57Bl/6 mouse at 1 mg/kg, po administered for 1 hr. In kind it is ADME, organism-based. As to conditions: in vivo.
The subject of data set [11] is Mus musculus. As to the kind of experiment: Effect on behavioral phenotype in 8 weeks old MitoPark mouse assessed as rearing behavior at 30 mg/kg/day administered for 3 weeks and measured after 60 mins. It counts as functional, organism-based. The essentials:
as §1

Data set [12] has as its target Leucine-rich repeat serine/threonine-protein kinase 2 (Mus musculus) (UniProt Q5S006). As to the kind of experiment: In vivo inhibition of LRRK2 in C57Bl/6 mouse kidney assessed as total LRRK2 protein level at 10 to 120 mg/kg administered for 11 days and measured after 8 hrs by Western blotting analysis. In kind it is functional, organism-based. As to conditions: dose 10-120 mg/kg, time 11.0 day. The essentials:
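Same 11-day in-diet design in male C57Bl/6 mice: 3-120 mg/kg/day or untreated diet, killed 4, 8 or 24 h after dark-cycle onset, n = 5 per group. Kidneys dissected for Western blot of pSer935 and total LRRK2, with total LRRK2 detected by MJFF-2 antibody.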

Data set [13] shares this target. In words: In vivo inhibition of LRRK2 in 20 weeks old MitoPark mouse lung assessed as reduction in pSer935 LRRK2 level at 30 mg/kg/day administered for 15 weeks by Western blotting analysis. It counts as functional, organism-based. The essentials: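 MitoPark mice on drug-containing diet targeted to 30 mg/kg/day from 5 weeks of age, with the diet reformulated every 3 weeks to hold the target. Untreated-diet MitoPark and wild-type littermate controls. Killed by CO2 at 20 weeks of age. Lung and kidney taken from 5 mice per group for pSer935 and total LRRK2 immunoblots.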

Data set [14] can be described thus: Effect on spontaneous locomotor activity in C57Bl/6 mouse assessed as distance traveled administered for 11 days by truScan photo beam activity system analysis. It counts as toxicity. Particulars: in vivo, 264 h, time 11 day. The method in brief: as §4
Data set [15] deals with Dual specificity protein kinase CLK4 (Homo sapiens, UniProt Q9HAZ1). As to the kind of experiment: Inhibition of CLK4 (unknown origin).
Sequence of Dual specificity protein kinase CLK4 (Q9HAZ1 whole entry): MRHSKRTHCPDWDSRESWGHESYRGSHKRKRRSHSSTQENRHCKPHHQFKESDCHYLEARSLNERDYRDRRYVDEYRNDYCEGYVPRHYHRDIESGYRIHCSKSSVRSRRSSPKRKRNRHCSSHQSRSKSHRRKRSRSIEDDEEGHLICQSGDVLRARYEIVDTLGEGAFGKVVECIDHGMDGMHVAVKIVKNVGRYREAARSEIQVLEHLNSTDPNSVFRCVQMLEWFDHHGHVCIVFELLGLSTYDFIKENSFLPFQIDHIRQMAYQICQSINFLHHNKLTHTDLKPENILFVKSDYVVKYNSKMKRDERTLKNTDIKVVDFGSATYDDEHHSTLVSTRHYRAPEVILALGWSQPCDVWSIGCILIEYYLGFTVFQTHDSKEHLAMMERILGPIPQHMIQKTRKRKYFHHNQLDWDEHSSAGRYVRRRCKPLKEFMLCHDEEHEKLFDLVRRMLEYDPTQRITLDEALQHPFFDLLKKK
Data set [16] addresses Dual specificity protein kinase CLK2 (Homo sapiens, UniProt P49760). As to the kind of experiment: Inhibition of CLK2 (unknown origin).
Data set [17] deals with Mus musculus. As to the kind of experiment: Effect on histological changes in 20 weeks old MitoPark mouse lung assessed as slight enlargement of alveolar epithelial cells at 30 mg/kg/day administered for 15 weeks by hematoxylin and eosin staining based microscopic analysis. It counts as functional, organism-based. The method in brief:
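MitoPark mice were fed diet targeting 30 mg/kg/day or vehicle for 15 weeks and euthanized at 20 weeks of age (n=5/group). Kidney and lung were fixed in 10% neutral buffered formalin, paraffin-embedded, sectioned at 5 µm, H&E-stained and examined microscopically.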

For data set [18], the target named is Leucine-rich repeat serine/threonine-protein kinase 2 (Mus musculus) (UniProt Q5S006). In words: In vivo inhibition of LRRK2 in C57Bl/6 mouse brain assessed as reduction in pSer935 LRRK2 at 10 to 120 mg/kg administered for 11 days and measured for 8 to 24 hrs by Western blotting analysis. It counts as functional, organism-based. Particulars: dose 10-120 mg/kg, time 11.0 day. The essentials:
as §3

The subject of data set [19] is Mus musculus. As to the kind of experiment: Effect on behavioral phenotype in 11 weeks old MitoPark mouse assessed as decreased locomotor activity at 30 mg/kg/day administered for 6 weeks and measured after 60 mins truScan photo beam activity system analysis. In kind it is functional, organism-based. The method in brief:
as §1

The target in data set [20] is Leucine-rich repeat serine/threonine-protein kinase 2 (Mus musculus) (UniProt Q5S006). As to the kind of experiment: In vivo inhibition of LRRK2 in C57Bl/6 mouse brain assessed as inhibition of pSer935 LRRK2 administered for 11 days and measured after 24 hrs by Western blotting analysis. In kind it is functional, organism-based. As to conditions: dose 3-120 mg/kg, time 11.0 day. The essentials: as §3

Data set [21] has as its target Sodium-dependent noradrenaline transporter (Homo sapiens, UniProt P23975). In words: Inhibition of norepinephrine transporter (unknown origin). The method in brief:
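Radioligand binding selectivity screen was run at 10 μM, mean of three determinations. Where inhibition exceeded 50%, full concentration-displacement curves were run in triplicate and IC50 was obtained by nonlinear least-squares regression.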

Data set [22] is described as follows: Unbound brain concentration in C57Bl/6 mouse administered for 11 days and measured after 24 hrs. In kind it is ADME, tissue-based. Particulars: in vivo, 264 h, time 11 day. The essentials: as §4
A short description of data set [23]: Tmax in C57Bl/6 mouse at 10 mg/kg, po measured after 480 mins by LC-MS/MS analysis. In kind it is ADME, organism-based. Particulars: in vivo. The essentials: as §2
Data set [24] deals with Mus musculus. In words: Effect on behavioral phenotype in 8 weeks old MitoPark mouse assessed as locomotor activity at 30 mg/kg/day administered for 3 weeks and measured after 60 mins by truScan photo beam activity system analysis. It counts as functional, organism-based. The essentials: as §1

As a reminder, the MRT is a mean duration of stay, worked out from the concentration-time curve. As a reminder, the AUC is concentration integrated over time. The IC50 is the point on the concentration scale where inhibition reaches its midpoint. Low readings indicate greater potency, high ones weaker potency. In general, Tmax refers to the time at which the peak concentration occurs.

Sequence of Dual specificity protein kinase CLK2 (P49760 whole entry): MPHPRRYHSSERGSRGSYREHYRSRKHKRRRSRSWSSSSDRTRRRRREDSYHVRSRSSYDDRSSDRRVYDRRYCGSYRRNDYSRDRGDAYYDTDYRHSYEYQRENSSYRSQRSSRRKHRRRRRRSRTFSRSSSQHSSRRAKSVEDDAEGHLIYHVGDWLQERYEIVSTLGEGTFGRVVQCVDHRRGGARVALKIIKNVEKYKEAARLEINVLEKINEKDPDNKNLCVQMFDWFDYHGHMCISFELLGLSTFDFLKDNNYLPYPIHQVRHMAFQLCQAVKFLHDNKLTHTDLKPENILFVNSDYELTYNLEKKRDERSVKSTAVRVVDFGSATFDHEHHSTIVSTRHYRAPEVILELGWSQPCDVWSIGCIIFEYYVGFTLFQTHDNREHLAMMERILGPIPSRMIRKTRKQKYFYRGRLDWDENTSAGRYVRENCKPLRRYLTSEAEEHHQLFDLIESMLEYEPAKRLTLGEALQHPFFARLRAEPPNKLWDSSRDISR
Sequence of Sodium-dependent noradrenaline transporter (P23975 whole entry): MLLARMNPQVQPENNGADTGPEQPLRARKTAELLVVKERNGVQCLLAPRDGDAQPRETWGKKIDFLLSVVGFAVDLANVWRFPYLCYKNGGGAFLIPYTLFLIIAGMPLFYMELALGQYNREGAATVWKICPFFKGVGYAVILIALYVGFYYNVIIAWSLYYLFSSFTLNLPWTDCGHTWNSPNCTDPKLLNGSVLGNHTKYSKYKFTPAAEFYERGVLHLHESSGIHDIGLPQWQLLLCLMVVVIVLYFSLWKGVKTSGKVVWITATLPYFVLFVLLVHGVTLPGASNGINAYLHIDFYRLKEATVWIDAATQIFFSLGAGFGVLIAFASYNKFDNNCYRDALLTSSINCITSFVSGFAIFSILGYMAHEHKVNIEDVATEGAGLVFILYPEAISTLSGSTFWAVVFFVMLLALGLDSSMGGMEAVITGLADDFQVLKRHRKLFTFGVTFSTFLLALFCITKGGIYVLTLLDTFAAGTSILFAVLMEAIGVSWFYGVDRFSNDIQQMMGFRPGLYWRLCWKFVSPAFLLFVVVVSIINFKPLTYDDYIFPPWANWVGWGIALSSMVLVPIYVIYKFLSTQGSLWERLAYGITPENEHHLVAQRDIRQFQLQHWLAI

Consider `C[C@@H]1CN(c2cc(-c3n[nH]c4ccc(OC5(C)CC5)cc34)ncn2)C[C@H](C)O1` [MLi-2], for which the result in the data set with Mus musculus [1] was inactive. The inhibition entry in data set [2] and in [4] was “inactive” in each case. Moreover, the MRT in data set [3] stood at 2.7 h; in data set [6] it was 11 h. Besides, the results for the exposure (AUC) at 8 h in [5] and in [7] were 1.5 µM·h and 0.664 µM·h, respectively. The “Drug uptake(free)” value in data set [8] is 272.9 nM; in data set [9] it was “Active”; in data set [10], 0.6 nM; in [22], “Active”. Further, the result in the data set on Mus musculus [11], in the data set on Mus musculus [17], in the data set with Mus musculus [19] and with Mus musculus [24] was Active. Also, the inhibition result in data set [12], in [13] and in data set [18] was “Active” each time. In data set [14], the Activity result is on record as “Non-Toxic”. In addition, the IC50 stood at 225 nM in data set [15], 605 nM in [16] and 3800 nM in data set [21]. In data set [20], the inhibition entry is “Dose-Dependent Effect”. In addition, in data set [23], the time to peak (Tmax) turned out to be 0.75 h.
